{
  "source": "ChEMBL document CHEMBL1154352",
  "about": "“Toll-like receptor 7 selective synthetic oligoribonucleotide agonists: synthesis and structure-activity relationship studies” (J Med Chem, 2009)",
  "key": {"PBMC [1]": {"tested_on": "PBMC", "experiment": "Immunomodulatory activity in human PBMC assessed as induction of IL12 at 100 ug/ml after 24 hrs", "assay_type": "functional, cell-based", "method_in_brief": "(§1)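 Human PBMCs plated at 5 × 10^6 cells/mL; compounds dissolved in PBS added at various concentrations, 37 °C for 24 h. Supernatant cytokines/chemokines quantified with human Luminex multiplex kit.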"}, "[2]": {"biological_target": "T1, Toll-like receptor 7 (Homo sapiens) (UniProt Q9NYK1)", "T1 sequence (whole entry)": "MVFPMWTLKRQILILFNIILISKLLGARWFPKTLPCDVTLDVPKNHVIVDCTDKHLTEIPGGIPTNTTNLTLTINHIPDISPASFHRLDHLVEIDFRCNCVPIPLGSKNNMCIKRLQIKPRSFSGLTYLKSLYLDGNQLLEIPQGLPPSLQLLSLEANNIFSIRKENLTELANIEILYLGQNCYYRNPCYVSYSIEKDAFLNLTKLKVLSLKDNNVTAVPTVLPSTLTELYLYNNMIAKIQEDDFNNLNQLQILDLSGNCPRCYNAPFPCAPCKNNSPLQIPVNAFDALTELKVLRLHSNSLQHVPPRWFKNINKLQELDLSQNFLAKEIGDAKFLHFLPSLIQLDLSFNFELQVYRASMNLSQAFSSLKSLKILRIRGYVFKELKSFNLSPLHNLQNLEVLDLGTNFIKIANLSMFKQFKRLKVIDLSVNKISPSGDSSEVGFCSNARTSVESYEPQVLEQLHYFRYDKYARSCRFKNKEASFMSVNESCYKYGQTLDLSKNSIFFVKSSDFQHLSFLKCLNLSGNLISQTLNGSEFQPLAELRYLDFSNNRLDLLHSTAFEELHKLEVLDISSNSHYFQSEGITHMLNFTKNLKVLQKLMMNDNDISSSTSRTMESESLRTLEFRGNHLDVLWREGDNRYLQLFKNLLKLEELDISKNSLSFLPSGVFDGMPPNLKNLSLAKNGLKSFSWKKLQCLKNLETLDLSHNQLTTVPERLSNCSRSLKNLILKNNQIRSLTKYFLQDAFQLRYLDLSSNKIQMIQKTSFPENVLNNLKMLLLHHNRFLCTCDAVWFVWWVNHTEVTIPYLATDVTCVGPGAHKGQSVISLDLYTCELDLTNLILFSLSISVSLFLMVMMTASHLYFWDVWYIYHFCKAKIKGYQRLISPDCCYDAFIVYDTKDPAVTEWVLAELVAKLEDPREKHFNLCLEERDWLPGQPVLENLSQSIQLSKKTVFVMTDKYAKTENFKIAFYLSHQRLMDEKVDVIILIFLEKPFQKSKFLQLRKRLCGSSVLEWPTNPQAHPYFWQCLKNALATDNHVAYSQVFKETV", "experiment": "Activation of human TLR7 expressed in HEK293XL assessed as fold induction of NF-kappaB activity at 50 ug/ml after 18 hrs by reporter gene assay relative to control", "method_in_brief": "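HEK293 cells stably expressing human TLR7 or TLR8, transiently transfected with SEAP reporter plasmid; medium replaced, SIMRA compounds added, 18 h incubation. Supernatant SEAP measured by QuantiBlue; expressed as fold increase in NF-κB activity over PBS control. Tabulated data at 50 μg/mL, representative of three independent experiments.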"}, "PBMC [3]": {"tested_on": "PBMC", "experiment": "Immunomodulatory activity in human PBMC assessed as induction of IFN-alpha at 100 ug/ml after 24 hrs"}, "[4]": {"biological_target": "T2, Toll-like receptor 9 (Mus musculus) (UniProt Q9EQU3)", "T2 sequence (whole entry)": "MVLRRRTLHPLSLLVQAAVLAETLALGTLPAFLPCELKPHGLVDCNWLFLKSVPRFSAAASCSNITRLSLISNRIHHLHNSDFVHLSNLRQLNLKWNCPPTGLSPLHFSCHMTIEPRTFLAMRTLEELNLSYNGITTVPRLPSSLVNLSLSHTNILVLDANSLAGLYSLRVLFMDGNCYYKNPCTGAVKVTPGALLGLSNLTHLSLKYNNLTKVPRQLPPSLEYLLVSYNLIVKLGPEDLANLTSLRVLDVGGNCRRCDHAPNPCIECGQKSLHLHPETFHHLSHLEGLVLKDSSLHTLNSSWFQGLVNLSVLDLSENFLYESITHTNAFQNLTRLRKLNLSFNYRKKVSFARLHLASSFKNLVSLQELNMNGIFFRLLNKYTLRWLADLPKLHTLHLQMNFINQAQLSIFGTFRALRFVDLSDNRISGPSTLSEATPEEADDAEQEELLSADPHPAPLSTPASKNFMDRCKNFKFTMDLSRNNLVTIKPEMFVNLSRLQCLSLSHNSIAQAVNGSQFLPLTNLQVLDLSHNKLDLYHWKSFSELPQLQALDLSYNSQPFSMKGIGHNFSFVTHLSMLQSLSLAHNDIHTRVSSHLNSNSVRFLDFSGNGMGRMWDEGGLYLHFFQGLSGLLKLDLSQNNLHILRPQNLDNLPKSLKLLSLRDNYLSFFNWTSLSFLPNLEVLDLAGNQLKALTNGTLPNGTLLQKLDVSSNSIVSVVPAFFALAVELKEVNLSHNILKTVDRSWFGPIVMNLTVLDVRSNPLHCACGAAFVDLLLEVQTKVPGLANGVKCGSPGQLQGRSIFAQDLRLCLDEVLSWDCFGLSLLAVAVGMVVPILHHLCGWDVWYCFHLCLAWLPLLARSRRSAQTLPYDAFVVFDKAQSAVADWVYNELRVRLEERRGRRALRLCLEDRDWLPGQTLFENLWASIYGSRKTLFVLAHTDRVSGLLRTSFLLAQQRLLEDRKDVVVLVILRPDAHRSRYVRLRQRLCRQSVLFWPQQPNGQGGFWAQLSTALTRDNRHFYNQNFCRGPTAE", "experiment": "Activation of mouse TLR9 expressed in HEK293 assessed as induction of NF-kappaB activity reporter gene assay", "assay_type": "cell-based"}, "PBMC [5]": {"tested_on": "PBMC", "experiment": "Immunomodulatory activity in human PBMC assessed as induction of TNFalpha at 100 ug/ml after 24 hrs", "assay_type": "functional, cell-based", "method_in_brief": "as §1"}, "Homo sapiens": {"species": "Homo sapiens", "experiment": "Ratio of human TLR7 activity to human TLR8 activity", "method_in_brief": "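TLR7/TLR8 ratio computed from fold NF-κB (SEAP reporter) activation in HEK293 cells stably expressing human TLR7 versus TLR8, compounds at 50 μg/mL, 18 h exposure; representative of three independent experiments.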"}, "Splenocyte [6]": {"tested_on": "Splenocyte", "experiment": "Immunomodulatory activity in C57BL/6 mouse splenocytes bearing TLR7 receptor assessed as IL6 release at 100 ug/ml after 24 hrs by ELISA", "assay_type": "functional, cell-based", "method_in_brief": "(§2)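 C57BL/6 splenocytes in RPMI 1640 with 10% FBS, penicillin/streptomycin, 2 mM L-glutamine, plated at 5 × 10^6 cells/mL; compounds in PBS added, 37 °C for 24 h. Supernatant IL-12 and IL-6 by ELISA; representative of three independent experiments.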"}, "Splenocyte [7]": {"tested_on": "Splenocyte", "experiment": "Immunomodulatory activity in C57BL/6 mouse splenocytes bearing TLR7 receptor assessed as IL12 release at 100 ug/ml after 24 hrs by ELISA", "assay_type": "functional, cell-based", "method_in_brief": "as §2"}},
  "note": "Active and inactive are the calls of the source. The calls are words filed in the database; no cut-off is given here.",
  "data": [
    {"molecule": "Nc1ccn([C@@H]2O[C@H](COP(=O)(S)O[C@H]3[C@@H](O)[C@H](n4cnc5c(=O)[nH]c(N)nc54)O[C@@H]3COP(=O)(S)O[C@H]3[C@@H](O)[C@H](n4ccc(=O)[nH]c4=O)O[C@@H]3COP(=O)(S)OCCCO)[C@@H](OP(=O)(S)OC[C@H]3O[C@@H](n4ccc(=O)[nH]c4=O)[C@H](O)[C@@H]3OP(=O)(S)OC[C@H]3O[C@@H](n4cnc5c(=O)[nH]c(N)nc54)[C@H](O)[C@@H]3OP(=O)(S)OC[C@H]3O[C@@H](n4ccc(N)nc4=O)[C@H](O)[C@@H]3OP(=O)(S)OC[C@H]3O[C@@H](n4ccc(=O)[nH]c4=O)[C@H](O)[C@@H]3OP(=O)(S)OC[C@H]3O[C@@H](n4ccc(=O)[nH]c4=O)[C@H](O)[C@@H]3OP(=O)(S)OC[C@H]3O[C@@H](n4cnc5c(=O)[nH]c(N)nc54)[C@H](O)[C@@H]3OP(=O)(S)OC[C@H]3O[C@@H](n4ccc(=O)[nH]c4=O)[C@H](O)[C@@H]3OP(=O)(S)OC[C@H]3O[C@@H](n4cnc5c(=O)[nH]c(N)nc54)[C@H](O)[C@@H]3OP(=O)(S)OCC(O)COP(=O)(S)O[C@H]3[C@@H](O)[C@H](n4cnc5c(=O)[nH]c(N)nc54)O[C@@H]3COP(=O)(S)O[C@H]3[C@@H](O)[C@H](n4ccc(=O)[nH]c4=O)O[C@@H]3COP(=O)(S)O[C@H]3[C@@H](O)[C@H](n4cnc5c(=O)[nH]c(N)nc54)O[C@@H]3COP(=O)(S)O[C@H]3[C@@H](O)[C@H](n4ccc(=O)[nH]c4=O)O[C@@H]3COP(=O)(S)O[C@H]3[C@@H](O)[C@H](n4ccc(=O)[nH]c4=O)O[C@@H]3COP(=O)(S)O[C@H]3[C@@H](O)[C@H](n4ccc(N)nc4=O)O[C@@H]3COP(=O)(S)O[C@H]3[C@@H](O)[C@H](n4cnc5c(=O)[nH]c(N)nc54)O[C@@H]3COP(=O)(S)O[C@H]3[C@@H](O)[C@H](n4ccc(=O)[nH]c4=O)O[C@@H]3COP(=O)(S)O[C@H]3[C@@H](O)[C@H](n4ccc(N)nc4=O)O[C@@H]3COP(=O)(S)O[C@H]3[C@@H](O)[C@H](n4cnc5c(=O)[nH]c(N)nc54)O[C@@H]3COP(=O)(S)O[C@H]3[C@@H](O)[C@H](n4ccc(=O)[nH]c4=O)O[C@@H]3COP(=O)(S)OCCCO)[C@H]2O)c(=O)n1", "note": "(stereo partly specified)", "values": [
      {"measurement": "Activity", "setting": "PBMC [1]", "result": 715, "unit": "pg/mL"},
      {"measurement": "fold change (FC)", "setting": "[2]", "result": 0.5},
      {"measurement": "IFN-alpha", "setting": "PBMC [3]", "result": 81.6, "unit": "pg/mL"},
      {"measurement": "Activity", "setting": "[4]", "result": "inactive"},
      {"measurement": "Activity", "setting": "PBMC [5]", "result": 260, "unit": "pg/mL"},
      {"measurement": "Ratio", "setting": "Homo sapiens", "result": 0.1}
    ]},
    {"molecule": "Nc1ccn([C@@H]2O[C@H](COP(=O)(S)O[C@H]3[C@@H](O)[C@H](n4ccc5c(=O)[nH]c(N)nc54)O[C@@H]3COP(=O)(S)O[C@H]3[C@@H](O)[C@H](n4cnc5c(N)ncnc54)O[C@@H]3COP(=O)(S)O[C@H]3[C@@H](O)[C@H](n4cnc5c(N)ncnc54)O[C@@H]3COP(=O)(S)O[C@H]3[C@@H](O)[C@H](n4ccc5c(=O)[nH]c(N)nc54)O[C@@H]3COP(=O)(S)O[C@H]3[C@@H](O)[C@H](n4ccc(=O)[nH]c4=O)O[C@@H]3COP(=O)(S)O[C@H]3[C@@H](O)[C@H](n4ccc(=O)[nH]c4=O)O[C@@H]3COP(=O)(S)O[C@H]3[C@@H](O)[C@H](n4cnc5c(N)ncnc54)O[C@@H]3COP(=O)(S)O[C@H]3[C@@H](O)[C@H](n4cnc5c(N)ncnc54)O[C@@H]3CO)[C@@H](OP(=O)(S)OC[C@H]3O[C@@H](n4ccc(=O)[nH]c4=O)[C@H](O)[C@@H]3OP(=O)(S)OC[C@H]3O[C@@H](n4ccc5c(=O)[nH]c(N)nc54)[C@H](O)[C@@H]3OP(=O)(S)OCC(O)COP(=O)(S)O[C@H]3[C@@H](O)[C@H](n4ccc5c(=O)[nH]c(N)nc54)O[C@@H]3COP(=O)(S)O[C@H]3[C@@H](O)[C@H](n4ccc(=O)[nH]c4=O)O[C@@H]3COP(=O)(S)O[C@H]3[C@@H](O)[C@H](n4ccc(N)nc4=O)O[C@@H]3COP(=O)(S)O[C@H]3[C@@H](O)[C@H](n4ccc5c(=O)[nH]c(N)nc54)O[C@@H]3COP(=O)(S)O[C@H]3[C@@H](O)[C@H](n4cnc5c(N)ncnc54)O[C@@H]3COP(=O)(S)O[C@H]3[C@@H](O)[C@H](n4cnc5c(N)ncnc54)O[C@@H]3COP(=O)(S)O[C@H]3[C@@H](O)[C@H](n4ccc5c(=O)[nH]c(N)nc54)O[C@@H]3COP(=O)(S)O[C@H]3[C@@H](O)[C@H](n4ccc(=O)[nH]c4=O)O[C@@H]3COP(=O)(S)O[C@H]3[C@@H](O)[C@H](n4ccc(=O)[nH]c4=O)O[C@@H]3COP(=O)(S)O[C@H]3[C@@H](O)[C@H](n4cnc5c(N)ncnc54)O[C@@H]3COP(=O)(S)O[C@H]3[C@@H](O)[C@H](n4cnc5c(N)ncnc54)O[C@@H]3CO)[C@H]2O)c(=O)n1", "note": "(stereo partly specified)", "values": [
      {"measurement": "Activity", "setting": "Splenocyte [6]", "result": "Active"},
      {"measurement": "Activity", "setting": "Splenocyte [7]", "result": "Active"},
      {"measurement": "fold change (FC)", "setting": "[2]", "result": 13.7},
      {"measurement": "Activity", "setting": "[4]", "result": "inactive"},
      {"measurement": "Ratio", "setting": "Homo sapiens", "result": 19.6}
    ]}
  ]
}
